Source: ChEMBL document CHEMBL6134795, “Mannich reaction mediated derivatization of chromones and their biological evaluations as putative multipotent ligands for the treatment of Alzheimer's disease” (RSC Med Chem, 2024)
Active and inactive are the calls of the source. The calls are words filed in the database; no cut-off is given here.

Experiments:
[1] = molecular target: T1, Amine oxidase [flavin-containing] B (Homo sapiens, UniProt P27338); test: Reversible inhibition of MAO-B (unknown origin) assessed as residual activity at 0.1 times IC50 incubated for 30 mins by dilution method relative to control; conditions: 0.5 h
T1 sequence (P27338 whole entry): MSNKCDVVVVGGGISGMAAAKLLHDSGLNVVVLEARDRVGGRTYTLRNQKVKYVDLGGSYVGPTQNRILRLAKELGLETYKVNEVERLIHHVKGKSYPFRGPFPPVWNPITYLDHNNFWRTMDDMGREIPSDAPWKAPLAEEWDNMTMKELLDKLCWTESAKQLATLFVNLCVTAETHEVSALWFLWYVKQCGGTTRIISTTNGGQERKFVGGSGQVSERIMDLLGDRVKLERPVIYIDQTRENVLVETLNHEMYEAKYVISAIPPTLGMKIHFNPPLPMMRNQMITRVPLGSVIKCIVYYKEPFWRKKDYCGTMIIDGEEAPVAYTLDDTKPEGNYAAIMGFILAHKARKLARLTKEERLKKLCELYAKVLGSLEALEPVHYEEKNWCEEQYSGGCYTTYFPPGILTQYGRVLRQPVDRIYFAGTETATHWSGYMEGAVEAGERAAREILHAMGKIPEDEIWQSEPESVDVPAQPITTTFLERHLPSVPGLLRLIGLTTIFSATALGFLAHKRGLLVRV

Acetylcholinesterase [2] = molecular target: T2, Acetylcholinesterase (Homo sapiens, UniProt P22303); test: Reversible inhibition of AChE (unknown origin) assessed as residual activity at 0.1 times IC50 incubated for 30 mins by dilution method relative to control
Outline: (§1)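 Samples then diluted 100-fold with substrate, giving final inhibitor levels of 0.1× and 1× IC50. Recovered activity measured relative to control; triplicate.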

SH-SY5Y [3] = test: Cytotoxicity against human SH-SY5Y cells assessed as reduction in cell viability at 1 to 25 uM by MTT assay; type: functional, cell-based; conditions: dose 1-25 µM
Outline: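 SH-SY5Y cells (DMEM/F-12 with 10% FBS, 1% horse serum, 1% penicillin) preincubated 24 h with compound at 1, 5 or 25 μM; MTT converted to formazan, solubilised in DMSO, absorbance read at 595 nm; viability expressed as percentage of untreated control.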

SH-SY5Y [4] = test: Neuroprotective activity against 6-OHDA-induced cytotoxicity in human SH-SY5Y cells assessed as cell viability at 5 uM incubated for 24 hrs followed by exposure to 6-OHDA by MTT assay relative to control; type: functional; conditions: read-out: Activity
Outline: (§2)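 SH-SY5Y cells treated with compound (1, 5, 25 μM) and challenged with 6-OHDA; cultured 24 h at 37 °C under humidified 5% CO2. Viability measured by MTT as formazan absorbance at 594 nm and expressed relative to control.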

Acetylcholinesterase [5] = molecular target: T2, Acetylcholinesterase; test: Reversible inhibition of AChE (unknown origin) assessed as residual activity at 1 times IC50 incubated for 30 mins by dilution method relative to control; outline: as §1
SH-SY5Y [6] = test: Neuroprotective activity against 6-OHDA-induced cytotoxicity in human SH-SY5Y cells assessed as cell viability at 25 uM incubated for 24 hrs followed by exposure to 6-OHDA by MTT assay relative to control; type: functional; conditions: read-out: Activity; outline: as §2
[7] = molecular target: T3, Amine oxidase [flavin-containing] A (Homo sapiens, UniProt P21397); test: Inhibition of recombinant MAO-A (unknown origin) at 20 uM preincubated for 30 mins followed substrate addition by Amplex Red reagent based fluorescence analysis relative to control
T3 sequence (P21397 whole entry): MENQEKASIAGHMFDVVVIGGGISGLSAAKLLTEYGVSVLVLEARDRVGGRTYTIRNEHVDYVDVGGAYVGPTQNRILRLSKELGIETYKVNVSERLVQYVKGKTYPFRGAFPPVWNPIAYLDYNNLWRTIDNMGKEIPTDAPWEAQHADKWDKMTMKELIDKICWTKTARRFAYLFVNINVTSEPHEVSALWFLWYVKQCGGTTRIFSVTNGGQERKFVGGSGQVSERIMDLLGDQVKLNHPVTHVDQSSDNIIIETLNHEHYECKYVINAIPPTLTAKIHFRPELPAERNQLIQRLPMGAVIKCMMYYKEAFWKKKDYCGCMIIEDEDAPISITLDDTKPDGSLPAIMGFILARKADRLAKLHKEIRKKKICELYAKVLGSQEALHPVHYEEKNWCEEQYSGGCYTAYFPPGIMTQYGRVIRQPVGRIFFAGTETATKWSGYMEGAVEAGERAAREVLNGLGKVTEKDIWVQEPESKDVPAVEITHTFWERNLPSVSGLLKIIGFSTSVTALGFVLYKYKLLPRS
Outline: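 Recombinant MAO enzyme preincubated with compound 30 min at 37 °C; substrate, HRP and Amplex Red working solution then added; H2O2 formation read at 37 °C by fluorescence, ex 545/em 590 nm. Screening at 20 μM as % inhibition versus control; IC50 only for compounds above 50% inhibition at 20 μM; triplicate (n = 3).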

[8] = molecular target: Amyloid-beta precursor protein (Homo sapiens) (UniProt P05067); test: Inhibition of self-induced amyloid beta (1 to 42 residues) (unknown origin) aggregation assessed as reduction in fibrils formation measured after 72 hrs by FE-SEM analysis
Outline: (§3)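 HFIP-pretreated Aβ1-42 incubated with or without inhibitor for 72 h; samples placed on carbon-coated copper grids, dried 1 h at 37 °C, imaged by FE-SEM. Glycine–NaOH buffer served as blank and Aβ alone as control.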

[9] = molecular target: T1, Amine oxidase [flavin-containing] B; test: Reversible inhibition of MAO-B (unknown origin) assessed as residual activity at 100 times IC50 incubated for 30 mins by dilution method relative to control; conditions: 0.5 h
Cholinesterase = Cholinesterase (Homo sapiens, UniProt P06276); test: Inhibition of recombinant BuChE (unknown origin) using BTCI as substrate at 20 uM preincubated for 30 mins followed by substrate addition by TECAN multiplate reader analysis relative to control
Outline: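 Ellman method as for AChE, using butyrylcholinesterase with BTCI as substrate. Enzyme and compound preincubated 30 min at 37 °C in a CO2 incubator, then DTNB and BTCI added; absorbance read at 417 nm. Screening at 20 μM as % inhibition; IC50 for compounds exceeding 50% inhibition at 20 μM. Triplicate.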

[10] = molecular target: Amyloid-beta precursor protein (Homo sapiens) (UniProt P05067); test: Inhibition of self-induced amyloid beta (1 to 42 residues) (unknown origin) aggregation assessed as reduction in plaques formation measured after 72 hrs by FE-SEM analysis; outline: as §3
SH-SY5Y [11] = test: Inhibition of ROS production in human SH-SY5Y cells assessed as intracellular ROS level at 5 uM incubated for 24 hrs by DCF-DA staining based fluorescence analysis relative to control; type: functional
Outline: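 Cultured SH-SY5Y cells exposed to compound (1, 5, 25 μM) for 24 h; intracellular ROS detected with DCF-DA, which is converted to fluorescent 2,7-DCF, read at ex 478/em 518 nm. Inhibition is expressed relative to control. Mean ± SD of triplicate or more independent experiments.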

Acetylcholinesterase [12] = molecular target: T2, Acetylcholinesterase; test: Reversible inhibition of AChE (unknown origin) assessed as residual activity at 100 times IC50 incubated for 30 mins by dilution method relative to control; outline: as §1
[13] = molecular target: T1, Amine oxidase [flavin-containing] B; test: Inhibition of recombinant MAO-B (unknown origin) preincubated for 30 mins followed substrate addition by Amplex Red reagent based fluorescence analysis

T2 sequence (P22303 whole entry): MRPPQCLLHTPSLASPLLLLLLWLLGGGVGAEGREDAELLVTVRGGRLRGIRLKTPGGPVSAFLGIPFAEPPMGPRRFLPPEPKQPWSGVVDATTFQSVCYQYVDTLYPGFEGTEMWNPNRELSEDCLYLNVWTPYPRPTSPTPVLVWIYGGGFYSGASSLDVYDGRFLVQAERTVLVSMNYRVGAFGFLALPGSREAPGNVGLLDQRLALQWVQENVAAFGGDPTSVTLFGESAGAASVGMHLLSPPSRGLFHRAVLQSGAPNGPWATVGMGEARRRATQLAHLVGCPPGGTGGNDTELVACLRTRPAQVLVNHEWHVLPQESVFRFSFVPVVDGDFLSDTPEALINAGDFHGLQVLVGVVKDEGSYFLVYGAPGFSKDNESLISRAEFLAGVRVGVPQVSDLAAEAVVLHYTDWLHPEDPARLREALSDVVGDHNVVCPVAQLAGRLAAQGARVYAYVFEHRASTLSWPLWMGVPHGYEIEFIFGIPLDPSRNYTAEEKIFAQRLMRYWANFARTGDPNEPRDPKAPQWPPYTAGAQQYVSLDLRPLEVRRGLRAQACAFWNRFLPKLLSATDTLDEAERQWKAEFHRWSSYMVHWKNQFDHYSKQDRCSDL
Chain of Amyloid-beta precursor protein (Homo sapiens) (P05067 whole entry, the tested form may be a part): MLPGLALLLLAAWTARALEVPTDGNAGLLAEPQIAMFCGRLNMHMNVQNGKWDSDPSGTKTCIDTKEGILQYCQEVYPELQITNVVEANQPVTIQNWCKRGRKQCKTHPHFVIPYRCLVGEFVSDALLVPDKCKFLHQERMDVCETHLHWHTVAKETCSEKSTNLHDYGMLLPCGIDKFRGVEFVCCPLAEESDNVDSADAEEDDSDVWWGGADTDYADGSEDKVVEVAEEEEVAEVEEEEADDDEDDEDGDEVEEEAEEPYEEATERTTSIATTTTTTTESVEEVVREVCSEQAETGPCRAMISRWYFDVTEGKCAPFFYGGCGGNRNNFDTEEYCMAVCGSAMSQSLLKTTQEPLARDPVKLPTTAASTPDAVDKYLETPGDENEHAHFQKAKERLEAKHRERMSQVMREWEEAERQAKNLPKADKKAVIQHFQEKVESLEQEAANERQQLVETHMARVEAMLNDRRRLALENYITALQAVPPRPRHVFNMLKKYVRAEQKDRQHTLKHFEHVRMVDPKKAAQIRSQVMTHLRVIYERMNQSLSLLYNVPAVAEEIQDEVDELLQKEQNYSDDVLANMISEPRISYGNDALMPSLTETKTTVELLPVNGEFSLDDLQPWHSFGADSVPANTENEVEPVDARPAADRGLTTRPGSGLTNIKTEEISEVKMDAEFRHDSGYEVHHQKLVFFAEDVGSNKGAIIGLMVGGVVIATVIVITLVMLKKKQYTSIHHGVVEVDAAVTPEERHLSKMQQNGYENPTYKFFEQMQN
Chain of Cholinesterase (P06276 whole entry): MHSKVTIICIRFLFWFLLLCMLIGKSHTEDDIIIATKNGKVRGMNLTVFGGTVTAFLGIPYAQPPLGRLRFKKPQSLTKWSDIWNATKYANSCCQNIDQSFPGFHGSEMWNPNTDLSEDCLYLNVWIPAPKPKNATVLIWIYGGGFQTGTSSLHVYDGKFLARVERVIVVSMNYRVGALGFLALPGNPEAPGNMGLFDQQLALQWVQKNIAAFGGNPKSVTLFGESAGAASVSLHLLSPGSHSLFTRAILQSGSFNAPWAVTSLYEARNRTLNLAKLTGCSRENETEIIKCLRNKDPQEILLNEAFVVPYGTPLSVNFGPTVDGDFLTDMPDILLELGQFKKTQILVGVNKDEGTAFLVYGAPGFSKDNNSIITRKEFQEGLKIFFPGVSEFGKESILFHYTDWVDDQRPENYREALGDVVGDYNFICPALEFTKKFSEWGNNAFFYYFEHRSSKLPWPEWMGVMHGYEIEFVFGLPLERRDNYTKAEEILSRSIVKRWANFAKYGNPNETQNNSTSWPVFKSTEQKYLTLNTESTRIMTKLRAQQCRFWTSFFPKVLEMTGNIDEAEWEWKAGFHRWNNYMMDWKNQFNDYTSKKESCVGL

In the case of `C#CCCCOc1ccc(-c2cc(=O)c3ccccc3o2)cc1CN1CCCCC1`, the Activity [1] is reported as 71.4%, the Activity (Acetylcholinesterase [2]) is reported as 60.6% and the Activity (SH-SY5Y [3]) is reported as “Not toxic”. The viability at 5 µM (SH-SY5Y [4]) was 42.9%, the Activity (Acetylcholinesterase [5]) was 44.9% and the viability at 25 µM (SH-SY5Y [6]) was 44.1%. For the same compound, the inhibition at 20 µM [7] was 0.23%, the inhibition [8] was “Active” and the Activity [9] was 15%. For the same compound, the inhibition (Cholinesterase) was 87.9%, the inhibition [10] was “Active” and the inhibition at 5 µM (SH-SY5Y [11]) was 44.9%. For the same compound, the Activity (Acetylcholinesterase [12]) was 17.7% and the IC50 [13] was 12.3 µM.
